Screening data: PubChem, several laboratories
Hits are enriched below; roughly 2.9% of the tested compounds scored in any of these assays.
Runt-CBFb FRET: blocks binding of human RUNX1 Runt domain to CBFb; Cerulean-Runt/Venus-CBFb FRET ratio 530/480, 1 h; Q01196+Q13951; AID 1496; 220,000 tested, 0.46% active; inhibition, % at 20 µM;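 active means inhibition over about 50% at 20 µM in the single-dose screen, limit read from the data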;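 further: 0% = DMSO wells and 100% = excess unlabeled CBFb competitor control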
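test system = Cerulean-Runt domain fusion protein, energy donor | probe or stimulus = Venus-CBFb binding partner, 100 nM | incubation = two 1 h room-temperature incubations shielded from light | detection = fluorescence energy transfer, 422 nm excitation, 530/480 nm emission | measure = loss of energy transfer signal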
AI-2 QS modul: modulates the Vibrio harveyi AI-2 quorum sensing system | Vibrio harveyi JMH597 AI-2 luminescence/OD600 ratio, 9 h; stronger effect = lower value; strain lacks LuxN and CqsS sensors; 0 = neutral-control median | activity change, % at 7.5 µM | 300,000 tested, 0.4% active; in the data active means activity change below about -75%, passing the limit was not always enough;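 further: luminescence divided by OD600 gain over 9 h not by final OD600 alone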
RanGTP-Imp inh: disruptors of Ran-importin-beta complex formation – biochemical, FRET, CFP-Ran, YFP-importin-beta, homogeneous, primary screen; 300,000 tested, 1.1% active; cell-free CFP-Ran/YFP-importin-beta FRET ratio; inhibition, % (test concentration not listed);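 active means more than half of the replicate wells show a fall in the fluorescence ratio signal beyond about 16%, limit read from the data, passing the limit was not always enough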;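 further: 0% = DMSO wells and 100% = Ran loaded with GDP instead of GTP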
Wee1 stabilizer: human Wee1 degradation inhibition, primary screen; P30291; HeLa Luc-Wee1K328M stability, luciferase luminescence; 100% = proteasome inhibitor MG132 effect; reporter increase, % at 5 µM; 220,000 tested, 1.2% active; AID 1321;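 active means activation above the mean of all tested compounds plus 3 SD, set per screening run, cut at about 8.8% in these data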;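 further: cells exposed to compound for 20 h before luminescence read; 0% = DMSO alone and 100% = MG132 at 30 µM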
Target sequence (P30291 whole entry K328M): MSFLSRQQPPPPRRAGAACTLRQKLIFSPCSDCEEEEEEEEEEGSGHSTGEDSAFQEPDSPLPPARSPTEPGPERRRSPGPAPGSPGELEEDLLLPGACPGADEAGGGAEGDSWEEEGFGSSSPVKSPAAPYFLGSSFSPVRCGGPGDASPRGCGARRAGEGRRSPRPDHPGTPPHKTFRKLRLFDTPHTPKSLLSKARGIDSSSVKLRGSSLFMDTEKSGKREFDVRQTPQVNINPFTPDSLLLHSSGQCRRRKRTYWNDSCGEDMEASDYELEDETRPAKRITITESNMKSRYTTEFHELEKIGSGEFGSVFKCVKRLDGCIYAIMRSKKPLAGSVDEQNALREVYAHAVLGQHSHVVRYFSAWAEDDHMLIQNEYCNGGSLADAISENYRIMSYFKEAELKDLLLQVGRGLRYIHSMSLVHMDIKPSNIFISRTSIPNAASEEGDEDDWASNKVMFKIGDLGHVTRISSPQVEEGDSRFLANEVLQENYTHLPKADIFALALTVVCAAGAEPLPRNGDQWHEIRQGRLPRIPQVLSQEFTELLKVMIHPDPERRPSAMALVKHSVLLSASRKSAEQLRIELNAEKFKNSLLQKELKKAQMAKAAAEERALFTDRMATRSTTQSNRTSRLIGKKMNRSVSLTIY
KLK7 zymogen act: proKLK7 (human) activation, primary screen | 370,000 tested, 0.9% active | P49862 | AID 652039 | purified proKLK7, EDANS-DABCYL substrate fluorescence; 100% is mature enzyme control, 0% vehicle | activation, % at 7 µM;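 active means activation above the mean of all tested compounds plus 3 SD, computed per campaign excluding outliers beyond control limits, cut at about 13% in these data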
Runt-SMMHC FRET: blocks binding of human RUNX1 Runt domain to CBFb-SMMHC; Cerulean-Runt/Venus-CBFb-SMMHC FRET ratio 530/480, 1 h; 220,000 tested, 0.74% active; inhibition, % at 20 µM; AID 1434; Q01196+Q13951;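 active means mean inhibition across duplicate retests at 20 µM reaching about 50%, limit read from the data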;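 further: 0% = DMSO wells and 100% = wells with excess untagged CBFb-SMMHC; inhibitors lower the FRET ratio by blocking Runt binding to CBFb-SMMHC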
An asterisk follows results filed as active; x = not tested or not shown.

SMILES	Runt-CBFb FRET	AI-2 QS modul	RanGTP-Imp inh	Wee1 stabilizer	KLK7 zymogen act	Runt-SMMHC FRET
CCCCn1c(N)c(N(CC(C)C)C(=O)CCNC(=O)c2ccc(Br)cc2)c(=O)[nH]c1=O	x	x	-0.3	x	0.3	x
CCOc1ccc(C2C3=C(CCCC3=O)Nc3ccc4ncccc4c32)cc1 (configuration not stated)	27.3	-6.2	4.0	-2.5	0.8	0.1
CSc1nsc(/C=C/Nc2ccc(C)c(C)c2)c1C#N	-0.7	18.1	33.1*	3.0	-0.6	-6.7
O=C(Nc1cccc2ccccc12)c1ccc([N+](=O)[O-])o1	x	-128.0*	-4.1	x	-0.5	x
O=C(CN1CCN(Cc2ccc3c(c2)OCO3)CC1)N1CCc2[nH]c3ccccc3c2C1	-6.2	14.1	32.0*	0.0	x	-10.5
CC(C)c1cc(C(=O)NCCc2cccs2)c(N)s1	x	x	x	x	0.3	x
Cc1cc(C)n(Cc2ccc(NC(=O)c3ccc(COc4ccccc4Br)cc3)cc2)n1	-0.6	31.9	-1.5	1.5	-0.9	0.0
COc1ccc(C2=Nc3nc(-c4ccccc4)cn3C(c3ccc(OC)cc3)C2)cc1 (configuration not stated)	-73.4	27.7	27.9*	-0.7	-29.0	-97.1
CCc1ccc(C2C(C#N)=C(N)Oc3cc(N)ccc32)cc1 (configuration not stated)	x	-0.2	95.5*	x	1.4	x
COc1ccccc1OC1OC2COC(c3ccco3)OC2C(O)C1NC(C)=O (configuration not stated)	-0.7	5.0	0.9	9.1*	0.2	-0.5
Nc1nonc1C(=O)N/N=C/c1ccc(-c2ccc(Cl)c(C(=O)O)c2)o1	6.0	10.3	-0.8	-1.1	0.3	0.1
O=C(NNC(=S)NC(=O)c1cccs1)c1ccc(O)cc1	x	-33.9	x	x	0.1	x
CCCN1CCc2c(sc(NC(=O)C3CCN(S(=O)(=O)c4cccs4)CC3)c2C(N)=O)C1	x	8.0	151.2*	x	2.8	x
COc1ccccc1NC(=O)CSc1nc2n[nH]c(C)c2c(=N)n1-c1ccccc1Cl	-5.8	4.2	5.0	-0.7	-0.9	-6.2
CCOc1ccc(C2C(C(=O)C3CC3)N3C=C(C#N)C=CC3C2(C#N)C#N)cc1 (configuration not stated)	1.6	22.8	30.2*	-2.0	3.3	1.3
COC(=O)[C@]12C[C@H](CC(=O)N3CCCCC3)C(=O)N(Cc3ccccc3)C1=C[C@H](C(C)(C)C)O[C@@H]2C	x	x	x	x	0.6	x
O=C(CSc1nnc(SCc2cccc3ccccc23)s1)N=Nc1c(O)[nH]c2ccccc12	-3.2	x	x	0.3	x	-0.6
CC1(c2ccc([N+](=O)[O-])cc2)NC(=O)N(CC(=O)Nc2ccc(N3CCCCC3)cc2)C1=O (configuration not stated)	x	-45.7	-0.1	x	-0.2	x
O=C(Nc1ccccc1N1CCCC1)c1ccc([N+](=O)[O-])o1	x	82.7	4.7	x	0.2	x
COc1ccc(/C=C/S(=O)(=O)NCc2ccc(F)cc2)c(CNC(=O)OC(C)(C)C)c1	x	x	x	x	-0.4	x
CC1CCN(C(=O)COC(=O)c2ccccc2NC(=O)c2ccco2)CC1	-2.0	4.7	-0.8	-1.2	0.2	0.1
CC(C)Cn1c(-c2cccs2)nc2nc3ccccc3nc21	45.8	33.5	8.0	6.1	-5.0	103.6*
CCN(CC)CCNC(=O)/C(=N\O)c1ccccn1	2.0	-6.1	6.7	-2.2	-0.1	0.6
COc1cccc(-c2ccc(NC(=O)C3CCCN(Cc4cccc(C)n4)C3)cc2)c1 (configuration not stated)	x	x	x	x	0.0	x
Cc1cc(N)ccc1NC(=O)CN1CCCC1	x	2.7	0.1	x	-0.7	x
SMILES	Runt-CBFb FRET	AI-2 QS modul	RanGTP-Imp inh	Wee1 stabilizer	KLK7 zymogen act	Runt-SMMHC FRET
COc1cccc(C2C3CN(C)CC=C3C(C#N)=C(N)C2(C#N)C#N)c1OC (configuration not stated)	74.0*	15.6	38.7*	-0.7	0.3	61.5*
Cc1csc(NC(=O)c2cc(=O)[nH]c3ccccc23)n1	30.3	16.8	4.1	4.8	1.3	68.8*
CCOC(=O)c1c(CSC(=N)N)n(-c2ccc(C)cc2)c2cc(Br)c(OC(C)=O)cc12	-3.7	36.5	-0.8	9.4*	0.3	-4.7
CC(=O)Nc1nc2n(n1)C(c1ccc(Cl)cc1)C=C(C)N2 (configuration not stated)	30.6	19.2	-1.3	4.5	7.6	83.4*
COc1ccc(-n2c(C)cc(C(=O)CCl)c2C)cc1	-2.0	-86.7*	2.7	1.1	0.1	-0.3
CC1(C)CC(=O)C=C(NCc2cccnc2)C1	2.7	-0.9	4.0	9.3*	6.1	10.4
Cc1cn2c(N)c(/C=C3\C=Nc4ccccc43)c(=O)nc2s1	-40.0	-7.4	3.4	-2.5	1.1	-53.1
CC(C)(C)c1cnnn1-c1ccc(/C=N/Nc2ccc([N+](=O)[O-])cc2)cc1	-27.5	30.0	33.8*	2.2	0.0	-24.0
CC(=O)N1CCOCCOCCN(C(C)=O)CCOCC1	1.2	0.2	-0.8	10.6*	0.1	-0.2
O=C(Nc1ccccc1N1CCN(C(=O)c2ccccc2)CC1)c1cccc(Cl)c1	10.4	8.8	3.2	9.2*	0.0	3.0
CC(=O)N1CCN(c2nc(-c3ccco3)c3c(c2C#N)CC(C)(C)SC3)CC1	-12.5	-9.7	16.0*	-2.0	-0.4	-41.7
CCOC(=O)N1CCN(C(=O)C2CCCCC2)CC1	4.3	15.7	1.9	-2.1	-0.5	-1.1
O=C(O)c1ccc(N/N=C/c2ccc(-c3ccc(Br)cc3)o2)cc1	x	-96.1*	70.1*	x	-0.3	x
N#C/C(=C\c1c(N2CCCCCC2)nc2ccccn2c1=O)C(=O)NC1CCS(=O)(=O)C1 (configuration not stated)	4.1	7.7	0.2	0.6	-0.7	82.3*
CCN(CC)c1ccc(C(=O)OCc2cc(=O)oc3cc(O)ccc23)cc1	50.4*	33.9	7.6	4.9	-55.3	119.3*
CCS(=O)(=O)c1ccc(O)c(NC(=O)/C=C/c2ccc(Cl)cc2)c1	4.2	-82.8*	1.2	-0.8	0.3	-8.9
COC(=O)C1=CN(C2CCCCC2)C=C(C(=O)OC)C1c1ccc2c(c1)OCO2	28.3	10.4	2.8	-2.6	0.8	74.9*
CC1CCN(c2nc3ccccn3c(=O)c2C=O)CC1	0.2	8.1	-0.5	-3.6	0.0	5.3
CC(C)CN(C(=O)COC(=O)CNC(=O)c1ccccc1F)C1CCS(=O)(=O)C1 (configuration not stated)	0.6	-2.0	-4.1	-3.0	-0.8	0.5
N#Cc1cc2cc3c(cc2nc1SCC(=O)N1CCOCC1)OCO3	x	20.0	0.6	x	-0.2	x
O=C1CC(CCC(=O)NC2CC2)c2ccccc2N1 (configuration not stated)	-0.3	22.1	-5.3	9.0*	0.2	0.7
O=C(NNC(=S)NC(=O)c1cccnc1)c1ccc(Cl)cc1	10.0	-92.7*	1.0	-1.9	-0.3	1.7
Cc1[nH]c(=S)[nH]c(=O)c1CCC1OCCO1	4.3	5.3	-0.3	-1.6	-0.5	-6.7
